Measurements taken from the EternaBench riboswitch data.

Tested on: MS2 coat protein
Experiment: apparent Kd, MS2 coat protein; higher = weaker binding; RNA-MaP array; FMN 200 µM where present
Method in brief: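 Apparent Kd: the median of filtered binding-curve fits from single clusters. Designs were transcribed on Illumina sequencing-chip clusters by stalled E. coli RNA polymerase and titrated with SNAP-549-labelled MS2 coat protein from 0.7 or 1.5 nM, doubling to 3 µM, in 100 mM Tris-HCl pH 7.5, 80 mM KCl, 4 mM MgCl2, BSA, DTT, yeast tRNA and Tween-20. Each series ran without and then with constant ligand, and green signal was normalised to red-channel RNA signal and control-cluster median Fmax.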

[1] = designed as: ON switch for flavin mononucleotide, no ligand
[2] = ligand present: flavin mononucleotide, designed as: ON switch for flavin mononucleotide
[3] = designed as: OFF switch for flavin mononucleotide, no ligand
[4] = ligand present: flavin mononucleotide, designed as: OFF switch for flavin mononucleotide

Sequence: UAAAUCUAGUAAGGAUAUACACGAGAUUCAAGUGUAGAAGGUACUUACAUGAGGAUCACCCAUGUAUACAUGGAUAAUAGAUAU
- apparent Kd [1]: 234 nM
- apparent Kd [2]: 109 nM

Sequence: AGGAGGUCAGGAUAUGCAUGGCGGGACUUGCGUCGUGGCGUGCAGAAGGGACAUGAGGAUCACCCAUGUGGAGG
- apparent Kd [3]: 125 nM
- apparent Kd [4]: 181 nM

Sequence: UUUACAUGAGGAUCACCCAUGUCUUGAAAGAUUAGUUUUGGUGAGGAUAUACAUGAUAAAGAAUUGUAGAAGGCACUGGGUACA
- apparent Kd [1]: 258 nM
- apparent Kd [2]: 124 nM

Sequence: UUGGACGUCGUAGGAUAUGUAGGAUAUUCCUACAUGAGGAUCACCCAUGUUGACAUGGAAGAAGGACAGAAGGACCAUGUCCAU
- apparent Kd [1]: 451 nM
- apparent Kd [2]: 14.8 nM

Sequence: GUACAUACAAAGUUACAUGAGGAUCACCCAUGUUUAUUGGGAAGAAGGGUAACAUUAUUAGAUAUAUAGGAUAUUUCACAAUUG
- apparent Kd [1]: 718 nM
- apparent Kd [2]: 387 nM

Sequence: GCGGGCCGCGCAGGAUAUACAGGGUACAUGAGGAUCACCCAUGUCCUUGGUGAGAUCAUUUGCCCGUAGAAGGGCGAGGGUCGG
- apparent Kd [3]: 44.3 nM
- apparent Kd [4]: 114 nM

Sequence: CAGCCCUGAGGAUAUCCACCCUCGUACAUGAGGAUCACCCAUGUUUCCCUCUGGGCUUUCGGAGAAGGCAGGUAUC
- apparent Kd [3]: 78.6 nM
- apparent Kd [4]: 77.3 nM

Sequence: UUAAAUCAUGUAGGAUAUGCAUGGCGAAGCUACGCAGAAGGACAUGAGGAUCACCCAUGUUCAAGCUACCGAGUUCGGUGGCAA
- apparent Kd [3]: 23.3 nM
- apparent Kd [4]: 148 nM

Sequence: AAUCCACAUGAGGAUCACCCAUGUCAGGAUAUGGUGACGCGGGUUUCGGUGCGUGUUGCCAGAAGGGACGGCUG
- apparent Kd [3]: 27 nM
- apparent Kd [4]: 46.7 nM

Sequence: CAUGUCCUCACAGGAUAUGCUGGACUUUGUCCAGCAGAAGGGUGAACAUGAGGAUCACCCAUGUAAUGGACAUGUAUAUUUAAU
- apparent Kd [1]: 801 nM
- apparent Kd [2]: 50.9 nM

Sequence: GCCAUCGCAUGAGGAUAUGGCACCGUUUCGGUGCCAGAAGGCAUGUCAAAUGACAUGAGGAUCACCCAUGUAGUUAAGGUGGCA
- apparent Kd [1]: 225 nM
- apparent Kd [2]: 14.9 nM

Sequence: GGAUAGGACGGAGGAUAUACGUGCUAGAGAUACUAGCAAAAUUUCCUCACAUGAGGAUCACCCAUGUAGAAGGCUGUCCUAUCG
- apparent Kd [3]: 12.2 nM
- apparent Kd [4]: 222 nM

Sequence: GCCAGUUAUGUAGGAUAUGCGAGGCGAGCCUGAGCAGAAGGACAUGAGGAUCACCCAUGUAUUGCGGUUUGAGUACUGAUCGCU
- apparent Kd [3]: 38.1 nM
- apparent Kd [4]: 215 nM

Sequence: CUUUUGUGAGGAUAUUAGUAUUAAAUAAAUAAAAUUACUACUGAGAAGGCACAUGAGGAUCACCCAUGUUCCUC
- apparent Kd [3]: 30.3 nM
- apparent Kd [4]: 131 nM

Sequence: GGAUGACAAAGUCAUCCAAAUCGAACAUGAGGAUCACCCAUGUAGGAUAUGCUUCUCAAAGAGAAGCAGAAGGACAUGUGCUUU
- apparent Kd [3]: 37.8 nM
- apparent Kd [4]: 228 nM

Sequence: AAGUCAGCAGGAUAUGCGAUGGUGUGCUAGGUAGCUUGCCCACAUGAGGAUCACCCAUGUAGAAGGGCUGGCUA
- apparent Kd [3]: 13.2 nM
- apparent Kd [4]: 12.1 nM

Sequence: CCGUCAAUCGAGAAGGGCCUAUGUGCUACACCGGCAGGAUAUCGACAUGAGGAUCACCCAUGUUGGCGAUCCUUUUUGGCGGAC
- apparent Kd [3]: 135 nM
- apparent Kd [4]: 36.5 nM

Sequence: AUCAGCUCGUCAGGAUAUACGUCACUGCGUCAGCAGUAUGGUAAGAUCACAUGAGGAUCACCCAUGUAGAAGGGACGAGCUGAU
- apparent Kd [3]: 62.2 nM
- apparent Kd [4]: 663 nM

Sequence: UCAUACAUUCGAGGAUAUCGGUGAUAACUCAAACGAGAAGGCGAUUUAAAACAUAAUGCUGUAGACAUGAGGAUCACCCAUGUA
- apparent Kd [1]: 476 nM
- apparent Kd [2]: 182 nM

Sequence: CAUUAAUUCAUUAUAGUAAUUUUACAGGAUAUGUAACAUGAGGAUCACCCAUGUAUUCUUGGUUAACAGAAGGGUAUUACUUGU
- apparent Kd [3]: 19.3 nM
- apparent Kd [4]: 29.7 nM

Sequence: UAUUGUUCCUGAGGAUAUCAGUUGUUUGCAUUAUGAGAAGGCAGUACAUGAGGAUCACCCAUGUUGGGAUUUGAUAGAAUGAUA
- apparent Kd [1]: 185 nM
- apparent Kd [2]: 195 nM

Sequence: CAGCUACCCAGUAUGGGUUUUUGUACAGAAGGCCAGGUACAUGAGGAUCACCCAUGUAAAGAUAUGGAGGAUAUGUUAGUGUAU
- apparent Kd [1]: 29.1 nM
- apparent Kd [2]: 8.08 nM

Sequence: GUAGUAUAAAGUUCAUAAUAUAGGAUAGAAGGUGAAAAUUUGACAUGAGGAUCACCCAUGUAAUUCAAGGAUAUGUAGUUACUC
- apparent Kd [1]: 128 nM
- apparent Kd [2]: 96.5 nM

Sequence: AUUUUACAUGAGGAUCACCCAUGUUUUGGUGGGUCAGGAUAUAGAUCGGAUGAGUUCUGGCUAGAAGGGACAUAUA
- apparent Kd [1]: 75.9 nM
- apparent Kd [2]: 66.4 nM

Sequence: UUAUUUAGUGUGAGGAUAUGCUGGUCCAUAGAUCAGCAGAAGGCACAUGAGGAUCACCCAUGUAAUAUAUUAAU
- apparent Kd [3]: 26.5 nM
- apparent Kd [4]: 202 nM

Sequence: AGAUUUCAUGAGGAUAUCGUAUUAGAUUUAUUGCGAGAAGGCAUGACAUGAGGAUCACCCAUGUAGUGUUGGUU
- apparent Kd [3]: 49.3 nM
- apparent Kd [4]: 96.6 nM

Sequence: CCCUCACAUGAGGAUCACCCAUGUCCUAGCAGGUCAGGAUAUAGCCCGCAUCCGCUGCGGCUAGAAGGGACAGCUG
- apparent Kd [1]: 244 nM
- apparent Kd [2]: 105 nM

Sequence: AUAGAAGACUAGAAGGACCUAGCUGUAUACCGUCGAGGUAUAUAGCUAGGUAGGAUAUGGGACAUGAGGAUCACCCAUGUCUUG
- apparent Kd [1]: 8.58 nM
- apparent Kd [2]: 7.58 nM

Sequence: UGGAUCAAUACAGGAUAUGGUGACGCACAUGAGGAUCACCCAUGUCCGCAGCGUGCUAAGCACGCCCAGAAGGGUAUUAAUUCG
- apparent Kd [1]: 885 nM
- apparent Kd [2]: 90 nM

Sequence: AAAAAGUCAGGAUAUCCAAAAAAAAAAAAAAAAAAAAAAAAGGAGAAGGGACAUGAGGAUCACCCAUGUAAAAA
- apparent Kd [3]: 77.9 nM
- apparent Kd [4]: 85.3 nM

Sequence: UUUUUUAUGUAAGGAUAUCGAUUAUAUACACAUCCUACAUGAGGAUCACCCAUGUUUUAAUUUAUCGAGAAGGUACAUUGUCUG
- apparent Kd [1]: 34.1 nM
- apparent Kd [2]: 36.5 nM

Sequence: AUGGUCAAGUGUGAGGAUAUCCAUGCUCCCACAUGAGGAUCACCCAUGUCUUAAAGGGCGUAAAGGGAGAAGGUACGAACGCCAC
- apparent Kd [1]: 34.3 nM
- apparent Kd [2]: 27.8 nM

Sequence: AAAAAGCGAGGAUAUACAAAAGAGCGAAAGCUCAAAAGGAAACAUGAGGAUCACCCAUGUAGAAGGCGCAAGAA
- apparent Kd [3]: 21.7 nM
- apparent Kd [4]: 20.3 nM

Sequence: ACAGUAAACGAAGGAUAUGGUUACAUGAGGAUCACCCAUGUAAUGGUUGUGAUAUUGAUUAAGUUCCAGAAGGUCGUAUACUUA
- apparent Kd [3]: 190 nM
- apparent Kd [4]: 272 nM

Sequence: GGAAAUCAUGUAGGAUAUGCAUGGCGAAGCUACGCAGAAGGACAUGAGGAUCACCCAUGUUAGAGCGUCCGAGAAAGGAUGCAA
- apparent Kd [3]: 43.2 nM
- apparent Kd [4]: 250 nM

Sequence: CCGGUAUAGGAGGAUAUAGGAGUCGAUAGACACCUAGAAGGCCUGACAUGAGGAUCACCCAUGUGUCCUUCCGG
- apparent Kd [3]: 19.6 nM
- apparent Kd [4]: 55.8 nM

Sequence: AUAGUCGGGAGAUAAACUCGUGCGGUAGAAGGGUGAUACUGGACAUGAGGAUCACCCAUGUGCACACAGGAUAUGCCCGCGAGC
- apparent Kd [1]: 83.6 nM
- apparent Kd [2]: 24.3 nM

Sequence: GCUGCGCGAGGAUAUGCGGUUUGUGCUUUGGCCCAUGGCGUACAUGAGGAUCACCCAUGUAGAAGGCGUGUGGG
- apparent Kd [3]: 13.5 nM
- apparent Kd [4]: 13.8 nM

Sequence: CUAGCAGAUGUAGGAUAUGCUCAGGAUAACUGAGCAGAAGGACAUGAGGAUCACCCAUGUAAAGUGUCUCUAAAUAACUGCUAG
- apparent Kd [3]: 22.9 nM
- apparent Kd [4]: 80.5 nM

Sequence: CUGUCGAUAUCAGGAUAUCGUUUACAUACAUGAGGAUCACCCAUGUUGACAUGGAGCAUAAUUUGCGAGAAGGGAUAACGAUAG
- apparent Kd [1]: 23.5 nM
- apparent Kd [2]: 14.3 nM

Sequence: GUUAUAGGAGGAUAUACAUGAGGAUCACCCAUGUCUCACCCAUGGCAACGAACCUAUUGUAGAAGGCUUGAAGA
- apparent Kd [3]: 74.5 nM
- apparent Kd [4]: 182 nM

Sequence: CAUACACAUGAGGAUCACCCAUGUGAGGAUAUGCGUACGUUGUCCGUAGGCGACGUGCGCAGAAGGCGCGUGAG
- apparent Kd [3]: 60.1 nM
- apparent Kd [4]: 67.6 nM

Sequence: GCGAUUUUGUAAGGAUAUACACGAGUUUUAAGUGUAGAAGGUACUUACAUGAGGAUCACCCAUGUAUAAAUGUAUAAUGGUCGC
- apparent Kd [1]: 12.4 nM
- apparent Kd [2]: 9.82 nM

Sequence: AAUAUGUUGCAGAAGGUUAUAUUUUUUUCGUUCCUCAUGACAUGAGGAUCACCCAUGUAUUUGUUGAAGGAUAUGCAAUAUAUU
- apparent Kd [3]: 19.9 nM
- apparent Kd [4]: 17.6 nM

Sequence: CAGCACAUGAGGAUCACCCAUGUGCAUCCAUCAUGUGCCGUGCAGGAUAUAGACCGCCGUCCAGUCUAGAAGGGCACCGAUGAC
- apparent Kd [3]: 159 nM
- apparent Kd [4]: 75.1 nM

Sequence: UUCAUGUGAGGAUAUGCGGCGCCAGGCGAGCCUGGCACUGAGCAGAAGGCACAUGAGGAUCACCCAUGUGCUCC
- apparent Kd [3]: 33.5 nM
- apparent Kd [4]: 73.5 nM

Sequence: AUGGUCAUGUUAGGAUAUGACGCGCUGUACGCAUCAGAAGGAACAUGAGGAUCACCCAUGUAUAGAGUAAUGUCGCUUACUCUC
- apparent Kd [3]: 47.9 nM
- apparent Kd [4]: 187 nM

Sequence: CCUAUACAUGAGGAUCACCCAUGUCAGGAUAUAGAAAGCUACGGAAUAGGACGUAGCACUAGAAGGGACUGGCU
- apparent Kd [3]: 29.2 nM
- apparent Kd [4]: 43.4 nM
